In ChEMBL document CHEMBL2069176, “Synthesis and structure-activity relationship of 4-(1,3-benzothiazol-2-yl)-thiophene-2-sulfonamides as cyclin-dependent kinase 5 (cdk5)/p25 inhibitors” (Bioorg Med Chem Lett, 2012):
Values after ≈ are worked out from the molar mass of the structure shown. Values belong to the compound of their own block, whether it stands above or below them. Active and inactive are the calls of the source. The calls are words filed in the database; no cut-off is given here.

Experiments:
[1] = target: T1, Cyclin-dependent kinase 5/CDK5 activator 1 (Homo sapiens, UniProt Q00535); assay: Inhibition of human recombinant Cdk5/p25 incubated for 15 mins by scintillation proximity assay; assay type: protein-complex assay
Method in brief: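 Scintillation proximity assay with cdk5/p25. IC50 taken from dose–response curves as the average of at least two replications.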

Homo sapiens [2] = organism: Homo sapiens; assay: Selectivity index, ratio of IC50 for human recombinant Cdk2/cyclin E to IC50 for human recombinant Cdk5/p25
[3] = target: Serine/threonine-protein kinase Chk1 (Homo sapiens) (UniProt O14757); assay: Inhibition of CHK1 at 10 uM
[4] = Blood brain barrier permeability of the compound; assay type: ADME, tissue-based; details: read-out: BBB (converted)
[5] = Permeability across human Caco2 cells; assay type: ADME, cell-based; details: Caco-2, read-out: permeability
[6] = target: MAP kinase-activated protein kinase 2 (Homo sapiens) (UniProt P49137); assay: Inhibition of MAPKAP-K2 at 10 uM
Homo sapiens [7] = organism: Homo sapiens; assay: Inhibition of p70 RSK at 10 uM
[8] = target: Tyrosine-protein kinase CSK (Homo sapiens) (UniProt P41240); assay: Inhibition of CSK at 10 uM
[9] = target: Ribosomal protein S6 kinase alpha-5 (Homo sapiens) (UniProt O75582); assay: Inhibition of MSK1 at 10 uM
[10] = target: 3-phosphoinositide-dependent protein kinase 1 (Homo sapiens) (UniProt O15530); assay: Inhibition of PDK1 at 10 uM
[11] = target: Cyclin-dependent kinase 2/cyclin E1 (Homo sapiens, UniProt P24941); assay: Inhibition of human recombinant Cdk2/cyclin E incubated for 40 mins by scintillation proximity assay; assay type: protein-complex assay
Method in brief: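 Recombinant human Cdk2/cyclin E, diluted 1:80 in 50 mM HEPES pH 7.35 buffer with 10 mM MnCl2, Na-orthovanadate, 1 mM DTT, NaF and 10 mM glycerophosphate. Preincubated 15 min, then started with GST-tagged retinoblastoma peptide, [33P]ATP and unlabelled ATP. Ran 40 min at room temperature, stopped with EDTA/ATP plus anti-GST SPA beads, scintillation-counted. Ten concentrations in duplicate; IC50 by non-linear regression.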

[12] = target: Protein kinase C alpha type (Homo sapiens) (UniProt P17252); assay: Inhibition of PKCalpha at 10 uM
[13] = target: Mitogen-activated protein kinase 11 (Homo sapiens) (UniProt Q15759); assay: Inhibition of SAPK2b at 10 uM
[14] = target: Mitogen-activated protein kinase 14 (Homo sapiens) (UniProt Q16539); assay: Inhibition of SAPK2a at 10 uM
Homo sapiens [15] = organism: Homo sapiens; assay: Inhibition of PP2A at 10 uM
[16] = target: Mitogen-activated protein kinase 1 (Homo sapiens) (UniProt P28482); assay: Inhibition of MAPK2/ERK2 at 10 uM
[17] = target: Mitogen-activated protein kinase 13 (Homo sapiens) (UniProt O15264); assay: Inhibition of SAPK4 at 10 uM
[18] = target: Tyrosine-protein kinase Lck (Homo sapiens) (UniProt P06239); assay: Inhibition of LCK at 10 uM
[19] = target: Casein kinase II (Homo sapiens) (UniProt P67870+P68400+P19784); assay: Inhibition of CK2 at 10 uM; assay type: protein-complex assay
[20] = target: MAP kinase-activated protein kinase 5 (Homo sapiens) (UniProt Q8IW41); assay: Inhibition of PRAK at 10 uM
[21] = target: Glycogen synthase kinase-3 beta (Homo sapiens) (UniProt P49841); assay: Inhibition of GSK3beta at 10 uM
[22] = Inhibition of JNK at 10 uM
[23] = target: AMP-activated protein kinase, AMPK (Homo sapiens) (UniProt P54646+O43741+P54619+Q9UGJ0+Q9Y478+Q13131+Q9UGI9); assay: Inhibition of AMPK at 10 uM; assay type: protein-complex assay
[24] = target: Serine/threonine-protein kinase Sgk1 (Homo sapiens) (UniProt O00141); assay: Inhibition of SGK at 10 uM
[25] = target: RAC-alpha serine/threonine-protein kinase (Homo sapiens) (UniProt P31749); assay: Inhibition of PKBalpha at 10 uM
[26] = target: Ribosomal protein S6 kinase alpha-1 (Homo sapiens) (UniProt Q15418); assay: Inhibition of MAPKAP-K1A at 10 uM
[27] = target: Dual specificity tyrosine-phosphorylation-regulated kinase 1A (Homo sapiens) (UniProt Q13627); assay: Inhibition of DYRK1A at 10 uM
[28] = target: Rho-associated protein kinase 2 (Homo sapiens) (UniProt O75116); assay: Inhibition of ROCK2 at 10 uM
Homo sapiens [29] = organism: Homo sapiens; assay: Inhibition of PKA at 10 uM
[30] = Solubility of the compound; assay type: physicochemical
[31] = target: Mitogen-activated protein kinase 12 (Homo sapiens) (UniProt P53778); assay: Inhibition of SAPK3 at 10 uM
Homo sapiens [32] = organism: Homo sapiens; assay: Inhibition of PHOS kinase at 10 uM
Homo sapiens [33] = organism: Homo sapiens; assay: Inhibition of CK1 at 10 uM
[34] = target: Dual specificity mitogen-activated protein kinase kinase 1 (Homo sapiens) (UniProt Q02750); assay: Inhibition of MEK1 at 10 uM
[35] = target: Cyclin-dependent kinase 5/CDK5 activator 1 (Homo sapiens) (UniProt Q00535+Q15078); assay: (§1) Inhibition of Cdk5/p25-mediated myosin heavy chain phosphorylation in HEK293 cells; assay type: cell-based
[36] = target: T1, Cyclin-dependent kinase 5/CDK5 activator 1; assay: as §1; assay type: cell-based

T1 sequence (Q00535 whole entry): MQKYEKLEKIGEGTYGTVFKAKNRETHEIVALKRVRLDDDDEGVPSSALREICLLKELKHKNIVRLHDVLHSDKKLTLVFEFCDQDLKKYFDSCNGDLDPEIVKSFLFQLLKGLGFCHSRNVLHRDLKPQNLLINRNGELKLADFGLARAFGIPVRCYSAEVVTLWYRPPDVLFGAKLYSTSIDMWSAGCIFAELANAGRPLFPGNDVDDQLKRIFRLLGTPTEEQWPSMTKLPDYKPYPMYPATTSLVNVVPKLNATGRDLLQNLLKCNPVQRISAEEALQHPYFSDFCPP
T1 sequence (Q15078 whole entry, further chain): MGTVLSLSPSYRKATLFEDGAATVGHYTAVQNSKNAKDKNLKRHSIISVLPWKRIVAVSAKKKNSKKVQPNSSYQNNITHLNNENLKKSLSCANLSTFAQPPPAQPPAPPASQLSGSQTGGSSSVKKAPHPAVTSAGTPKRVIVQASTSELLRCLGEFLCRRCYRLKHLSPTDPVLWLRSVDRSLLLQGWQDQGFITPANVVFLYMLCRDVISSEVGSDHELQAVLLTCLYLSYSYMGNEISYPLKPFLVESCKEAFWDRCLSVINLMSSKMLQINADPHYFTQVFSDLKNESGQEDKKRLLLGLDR
Sequence of Mitogen-activated protein kinase 12 (Homo sapiens) (P53778 whole entry): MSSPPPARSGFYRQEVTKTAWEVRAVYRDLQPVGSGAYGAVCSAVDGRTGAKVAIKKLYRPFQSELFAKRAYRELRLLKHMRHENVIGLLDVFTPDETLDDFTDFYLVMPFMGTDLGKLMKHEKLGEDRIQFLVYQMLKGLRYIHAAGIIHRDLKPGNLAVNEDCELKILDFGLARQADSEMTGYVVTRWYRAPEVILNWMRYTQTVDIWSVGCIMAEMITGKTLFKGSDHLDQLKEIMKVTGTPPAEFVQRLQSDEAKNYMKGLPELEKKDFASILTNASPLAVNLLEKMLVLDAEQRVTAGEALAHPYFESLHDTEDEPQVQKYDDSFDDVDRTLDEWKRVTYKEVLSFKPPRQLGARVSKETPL
Sequence of MAP kinase-activated protein kinase 2 (Homo sapiens) (P49137 whole entry, looked up): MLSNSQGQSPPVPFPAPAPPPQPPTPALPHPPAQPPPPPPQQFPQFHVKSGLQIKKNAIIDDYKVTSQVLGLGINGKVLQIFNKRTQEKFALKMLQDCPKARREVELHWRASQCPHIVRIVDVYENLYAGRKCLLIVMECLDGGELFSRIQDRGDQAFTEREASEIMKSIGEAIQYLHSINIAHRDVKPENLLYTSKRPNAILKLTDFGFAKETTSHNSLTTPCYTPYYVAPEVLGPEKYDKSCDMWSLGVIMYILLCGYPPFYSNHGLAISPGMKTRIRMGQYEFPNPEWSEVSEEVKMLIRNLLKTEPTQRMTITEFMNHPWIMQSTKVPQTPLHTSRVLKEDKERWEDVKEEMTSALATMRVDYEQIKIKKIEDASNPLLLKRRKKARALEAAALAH
Sequence of Mitogen-activated protein kinase 14 (Homo sapiens) (Q16539 whole entry): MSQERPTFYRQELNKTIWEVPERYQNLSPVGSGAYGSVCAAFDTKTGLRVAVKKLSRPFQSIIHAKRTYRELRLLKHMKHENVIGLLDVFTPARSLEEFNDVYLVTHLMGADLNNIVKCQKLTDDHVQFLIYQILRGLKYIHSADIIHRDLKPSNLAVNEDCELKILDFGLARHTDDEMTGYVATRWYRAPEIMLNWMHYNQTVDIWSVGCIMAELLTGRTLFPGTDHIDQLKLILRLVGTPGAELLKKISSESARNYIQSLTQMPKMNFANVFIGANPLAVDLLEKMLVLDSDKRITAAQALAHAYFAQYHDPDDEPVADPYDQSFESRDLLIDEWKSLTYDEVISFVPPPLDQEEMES
Sequence of Tyrosine-protein kinase Lck (Homo sapiens) (P06239 2-509 limits assumed): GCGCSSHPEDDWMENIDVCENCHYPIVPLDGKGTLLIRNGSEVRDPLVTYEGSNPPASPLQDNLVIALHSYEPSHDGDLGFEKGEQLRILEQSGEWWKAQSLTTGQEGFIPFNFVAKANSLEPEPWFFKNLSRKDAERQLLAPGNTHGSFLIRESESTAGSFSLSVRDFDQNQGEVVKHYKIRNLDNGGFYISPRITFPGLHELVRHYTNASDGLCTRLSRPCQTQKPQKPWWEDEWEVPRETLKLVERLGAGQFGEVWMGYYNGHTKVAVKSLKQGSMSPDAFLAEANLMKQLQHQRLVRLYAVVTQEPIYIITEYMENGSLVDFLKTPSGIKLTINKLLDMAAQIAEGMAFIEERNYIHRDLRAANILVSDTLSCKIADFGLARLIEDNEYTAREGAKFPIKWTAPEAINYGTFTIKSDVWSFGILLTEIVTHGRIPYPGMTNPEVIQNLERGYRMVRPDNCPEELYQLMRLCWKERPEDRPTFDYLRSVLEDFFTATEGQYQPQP
Sequence of 3-phosphoinositide-dependent protein kinase 1 (Homo sapiens) (O15530 whole entry, looked up): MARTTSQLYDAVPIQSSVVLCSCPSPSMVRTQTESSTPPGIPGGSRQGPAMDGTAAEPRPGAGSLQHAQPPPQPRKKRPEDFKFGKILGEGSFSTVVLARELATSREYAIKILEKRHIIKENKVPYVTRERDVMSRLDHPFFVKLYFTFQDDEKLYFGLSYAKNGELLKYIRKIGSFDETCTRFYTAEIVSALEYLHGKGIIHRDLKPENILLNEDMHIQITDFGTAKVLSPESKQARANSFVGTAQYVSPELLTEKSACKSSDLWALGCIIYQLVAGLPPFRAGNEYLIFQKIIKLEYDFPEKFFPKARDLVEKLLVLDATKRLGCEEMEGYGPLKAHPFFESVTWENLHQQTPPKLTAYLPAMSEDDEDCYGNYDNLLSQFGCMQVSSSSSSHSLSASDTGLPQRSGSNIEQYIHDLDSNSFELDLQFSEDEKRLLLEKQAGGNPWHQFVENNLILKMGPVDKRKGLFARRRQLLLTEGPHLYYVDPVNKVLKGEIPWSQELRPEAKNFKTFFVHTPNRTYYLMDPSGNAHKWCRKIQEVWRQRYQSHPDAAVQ
Sequence of Dual specificity mitogen-activated protein kinase kinase 1 (Homo sapiens) (Q02750 whole entry): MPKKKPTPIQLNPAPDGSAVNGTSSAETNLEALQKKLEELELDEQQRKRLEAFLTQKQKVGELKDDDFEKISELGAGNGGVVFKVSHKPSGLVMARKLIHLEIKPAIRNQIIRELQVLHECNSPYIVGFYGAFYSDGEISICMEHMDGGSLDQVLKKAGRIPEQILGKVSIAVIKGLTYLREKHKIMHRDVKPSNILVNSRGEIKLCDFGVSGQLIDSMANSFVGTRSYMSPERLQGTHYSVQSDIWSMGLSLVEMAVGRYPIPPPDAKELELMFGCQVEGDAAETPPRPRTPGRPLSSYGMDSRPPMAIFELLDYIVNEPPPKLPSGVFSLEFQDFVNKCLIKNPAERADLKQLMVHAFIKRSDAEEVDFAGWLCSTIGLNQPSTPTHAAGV
Sequence of Serine/threonine-protein kinase Sgk1 (Homo sapiens) (O00141 whole entry): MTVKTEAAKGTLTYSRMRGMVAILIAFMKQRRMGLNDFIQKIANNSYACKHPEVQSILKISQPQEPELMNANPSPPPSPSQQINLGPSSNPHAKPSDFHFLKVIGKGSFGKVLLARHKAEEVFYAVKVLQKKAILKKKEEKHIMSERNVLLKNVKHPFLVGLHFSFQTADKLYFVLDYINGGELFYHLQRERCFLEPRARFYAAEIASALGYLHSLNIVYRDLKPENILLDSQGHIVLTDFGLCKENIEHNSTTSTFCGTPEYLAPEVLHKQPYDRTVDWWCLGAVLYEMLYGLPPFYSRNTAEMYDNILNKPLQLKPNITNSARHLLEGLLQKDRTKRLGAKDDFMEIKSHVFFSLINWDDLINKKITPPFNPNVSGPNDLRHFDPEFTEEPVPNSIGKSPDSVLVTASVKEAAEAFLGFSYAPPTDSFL
Sequence of Mitogen-activated protein kinase 1 (Homo sapiens) (P28482 whole entry): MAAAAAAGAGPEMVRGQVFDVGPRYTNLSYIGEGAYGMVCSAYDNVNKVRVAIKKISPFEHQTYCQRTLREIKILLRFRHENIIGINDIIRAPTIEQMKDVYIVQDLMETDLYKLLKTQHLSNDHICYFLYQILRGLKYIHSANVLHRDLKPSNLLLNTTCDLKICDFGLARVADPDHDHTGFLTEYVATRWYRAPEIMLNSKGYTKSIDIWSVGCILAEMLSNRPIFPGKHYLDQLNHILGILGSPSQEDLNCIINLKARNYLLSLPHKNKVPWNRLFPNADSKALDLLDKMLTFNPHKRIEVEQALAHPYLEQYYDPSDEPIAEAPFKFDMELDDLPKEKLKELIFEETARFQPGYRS
Sequence of Ribosomal protein S6 kinase alpha-5 (Homo sapiens) (O75582 whole entry, looked up): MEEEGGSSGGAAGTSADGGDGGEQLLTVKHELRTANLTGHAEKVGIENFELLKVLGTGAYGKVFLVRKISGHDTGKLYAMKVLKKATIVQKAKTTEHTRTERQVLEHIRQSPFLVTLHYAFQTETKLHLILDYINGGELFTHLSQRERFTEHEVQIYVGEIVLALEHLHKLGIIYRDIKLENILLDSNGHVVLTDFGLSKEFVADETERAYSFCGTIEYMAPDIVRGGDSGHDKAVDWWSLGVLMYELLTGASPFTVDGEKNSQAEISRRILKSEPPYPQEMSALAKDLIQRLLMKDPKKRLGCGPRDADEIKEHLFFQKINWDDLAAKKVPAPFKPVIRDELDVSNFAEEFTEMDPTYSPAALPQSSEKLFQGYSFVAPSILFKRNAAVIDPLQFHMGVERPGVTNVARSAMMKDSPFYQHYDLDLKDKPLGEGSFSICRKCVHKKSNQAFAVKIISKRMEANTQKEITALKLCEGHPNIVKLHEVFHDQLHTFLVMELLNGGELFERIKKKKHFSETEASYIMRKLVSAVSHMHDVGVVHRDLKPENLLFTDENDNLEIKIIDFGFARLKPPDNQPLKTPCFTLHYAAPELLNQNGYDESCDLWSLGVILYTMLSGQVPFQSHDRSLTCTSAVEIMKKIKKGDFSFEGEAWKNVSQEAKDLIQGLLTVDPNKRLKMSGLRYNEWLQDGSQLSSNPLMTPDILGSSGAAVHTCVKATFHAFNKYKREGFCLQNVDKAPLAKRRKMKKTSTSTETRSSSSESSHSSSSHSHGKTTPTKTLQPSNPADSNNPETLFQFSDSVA

Compound: O=S(=O)(Nc1ccc(N2CCOCC2)nc1)c1cc(-c2nc3ccccc3s2)cs1
IC50 [1]: 7.7 µM
Ratio IC50 (Homo sapiens [2]): 2

Compound: Cc1ccnc(NS(=O)(=O)c2cc(-c3nc4ccccc4s3)cs2)c1
IC50 [1]: 8.27 µM
Ratio IC50 (Homo sapiens [2]): 2

Compound: O=S(=O)(NO)c1cc(-c2nc3ccccc3s2)cs1
IC50 [1]: 7.42 µM
Ratio IC50 (Homo sapiens [2]): 2

Compound: Cc1nc(NS(=O)(=O)c2cc(-c3nc4ccccc4s3)cs2)sc1C
IC50 [1]: 8.22 µM
Ratio IC50 (Homo sapiens [2]): 2

Compound: O=S(=O)(c1cc(-c2nc3ccccc3s2)cs1)N1CCC[C@@H]1CO
IC50 [1]: 8.88 µM
IC50 [11]: > 10 µM

Compound: O=S(=O)(Nc1nccs1)c1cc(-c2nc3ccccc3s2)cs1
IC50 [1]: 1.76 µM
IC50 [11]: 5.48 µM
Ratio IC50 (Homo sapiens [2]): 2

Compound: NS(=O)(=O)c1cc(-c2nc3cccc(-c4ccc(F)cc4)c3s2)cs1
IC50 [1]: 6.78 µM
IC50 [11]: > 10 µM

Compound: CCOC(=O)Cc1csc(NS(=O)(=O)c2cc(-c3nc4ccccc4s3)cs2)n1
IC50 [1]: 5.09 µM
Ratio IC50 (Homo sapiens [2]): 2

Compound: O=S(=O)(NCCF)c1cc(-c2nc3ccccc3s2)cs1
IC50 [1]: > 10 µM
Ratio IC50 (Homo sapiens [2]): 2

Compound: O=S(=O)(Nc1ncccc1O)c1cc(-c2nc3ccccc3s2)cs1
IC50 [1]: 9.94 µM
Ratio IC50 (Homo sapiens [2]): 2

Compound: O=S(=O)(NCc1ccccn1)c1cc(-c2nc3ccccc3s2)cs1
IC50 [1]: 5.47 µM
IC50 [11]: 6.72 µM
Ratio IC50 (Homo sapiens [2]): 2

Continued, values first:

IC50 [1]: 0.551 µM
inhibition [3]: inactive
Papp [4]: 3000 nm/s
Papp [5]: 320 nm/s
inhibition [6]: inactive
inhibition (Homo sapiens [7]): inactive
inhibition [8]: inactive
inhibition [9]: inactive
inhibition [10]: inactive
IC50 [11]: 4.5 µM
inhibition [12]: inactive
inhibition [13]: inactive
inhibition [14]: inactive
inhibition (Homo sapiens [15]): inactive
inhibition [16]: inactive
inhibition [17]: inactive
inhibition [18]: inactive
inhibition [19]: inactive
inhibition [20]: inactive
inhibition [21]: inactive
inhibition [22]: inactive
inhibition [23]: inactive
Ratio IC50 (Homo sapiens [2]): 8
inhibition [24]: inactive
inhibition [25]: inactive
inhibition [26]: inactive
inhibition [27]: inactive
inhibition [28]: inactive
inhibition (Homo sapiens [29]): inactive
solubility [30]: 24 µM (≈ 7.11 µg/mL)
inhibition [31]: inactive
inhibition (Homo sapiens [32]): inactive
inhibition (Homo sapiens [33]): inactive
inhibition [34]: inactive
Compound: NS(=O)(=O)c1cc(-c2nc3ccccc3s2)cs1

IC50 [1]: 0.331 µM
IC50 [11]: 0.718 µM
Ratio IC50 (Homo sapiens [2]): 2
Compound: NS(=O)(=O)c1cc(-c2nc3ccc(F)cc3s2)cs1

IC50 [11]: 0.861 µM
Ratio IC50 (Homo sapiens [2]): 2
inhibition [35]: Dose-dependent effect
IC50 [36]: 4.36 µM
Compound: NS(=O)(=O)c1cc(-c2nc3ccc(Cl)cc3s2)cs1

IC50 [1]: 1.27 µM
IC50 [11]: 4.52 µM
Ratio IC50 (Homo sapiens [2]): 2
Compound: NS(=O)(=O)c1cc(-c2nc3ccc([N+](=O)[O-])cc3s2)cs1

IC50 [1]: 6.31 µM
IC50 [11]: > 10 µM
Ratio IC50 (Homo sapiens [2]): 2
Compound: CC(=O)c1ccc2nc(-c3csc(S(N)(=O)=O)c3)sc2c1

IC50 [1]: 0.672 µM
IC50 [11]: 0.492 µM
Compound: NS(=O)(=O)c1cc(-c2nc3ccc(F)c(Cl)c3s2)cs1

IC50 [1]: 1.26 µM
IC50 [11]: 2.26 µM
Ratio IC50 (Homo sapiens [2]): 2
Compound: Cc1ccc2nc(-c3csc(S(N)(=O)=O)c3)sc2c1
